Here are results for ten compounds from publication PMC9378630 (Chemmedchem, 2022).

Values joined by “and” are separate entries in the source; they are usually repeats but may differ in a detail not shown here. Equal entries are not always repeated. Where two headings read alike, the source gives them in different places.

Series [1] is described as follows: AlamarBlue cytotoxicity assay in IMR-90 fibroblasts. Type of series: cell-based, human. The settings on record: human, IMR-90 lung fibroblast cells. An outline of the steps:
(§1)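 IMR-90 lung fibroblasts cultured 2 weeks in EMEM + 10% FBS, split 2–4 days before use, trypsin-EDTA detached and resuspended in culture medium. Added to test compound (2.2x in Low/Low buffer). 8 half-log concentrations, 100 μM to 32 nM final, in duplicate. AlamarBlue added, 37 °C, fluorescence 560/590 nm read every 30 min over 7 h. IC50 from concentration-response fit.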
In general terms: Alamar Blue is a resazurin reagent that responds to reducing activity.

The nature of series [2]: AlamarBlue cytotoxicity assay in human sperm. The following applies: human, human sperm. Type of series: cell-based. An outline of the steps: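 Sperm isolated by centrifugation: liquefied at 37 °C, HTF-washed twice, 800×g, resuspended in Low/Low (low pH/low K+) buffer. Mixed with test compound (2.2x in Low/Low). 8 half-log concentrations, 100 μM to 32 nM final, in duplicate. AlamarBlue at 37 °C, 560/590 nm fluorescence every 15 min over 3 h. IC50 from concentration-response fit.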

Series [3] concerns the target hERG (Homo sapiens, UniProt Q12809). Kind of series: hERG manual patch-clamp in HEK293 cells. It counts as cell-based. The following applies: HEK293 cells expressing hERG. For orientation: The hERG channel carries a current that helps repolarise heart muscle cells.
In series [4] the target is hNav1.5 (Homo sapiens, UniProt Q14524). Kind of series: hNav1.5 manual patch-clamp in CHO cells. It counts as cell-based. The following applies: read-out: Inhibition at 10 μM [%] hNav1.5. On the technique in general: In patch-clamp work, channel activity is measured electrically.
Series [5] has as its target T1, CatSper (Homo sapiens, UniProt Q7RTX7+Q86XQ3+Q8NEC5+Q96P56). Kind of series: Progesterone-induced calcium uptake. Type of series: cell-based.
Series [6] has as its target hCav1.2 (Homo sapiens, UniProt Q13936). As to the kind of experiment: hCav1.2 FLIPR assay in stably expressing cell line. Type of series: cell-based. The following applies: read-out: Inhibition at 10 μM [%] hCav1.2.
Series [7] has as its target T2, human SLO3 and LRRC52 (Homo sapiens, UniProt A8MYU2).
T2 sequence (A8MYU2 1-1149): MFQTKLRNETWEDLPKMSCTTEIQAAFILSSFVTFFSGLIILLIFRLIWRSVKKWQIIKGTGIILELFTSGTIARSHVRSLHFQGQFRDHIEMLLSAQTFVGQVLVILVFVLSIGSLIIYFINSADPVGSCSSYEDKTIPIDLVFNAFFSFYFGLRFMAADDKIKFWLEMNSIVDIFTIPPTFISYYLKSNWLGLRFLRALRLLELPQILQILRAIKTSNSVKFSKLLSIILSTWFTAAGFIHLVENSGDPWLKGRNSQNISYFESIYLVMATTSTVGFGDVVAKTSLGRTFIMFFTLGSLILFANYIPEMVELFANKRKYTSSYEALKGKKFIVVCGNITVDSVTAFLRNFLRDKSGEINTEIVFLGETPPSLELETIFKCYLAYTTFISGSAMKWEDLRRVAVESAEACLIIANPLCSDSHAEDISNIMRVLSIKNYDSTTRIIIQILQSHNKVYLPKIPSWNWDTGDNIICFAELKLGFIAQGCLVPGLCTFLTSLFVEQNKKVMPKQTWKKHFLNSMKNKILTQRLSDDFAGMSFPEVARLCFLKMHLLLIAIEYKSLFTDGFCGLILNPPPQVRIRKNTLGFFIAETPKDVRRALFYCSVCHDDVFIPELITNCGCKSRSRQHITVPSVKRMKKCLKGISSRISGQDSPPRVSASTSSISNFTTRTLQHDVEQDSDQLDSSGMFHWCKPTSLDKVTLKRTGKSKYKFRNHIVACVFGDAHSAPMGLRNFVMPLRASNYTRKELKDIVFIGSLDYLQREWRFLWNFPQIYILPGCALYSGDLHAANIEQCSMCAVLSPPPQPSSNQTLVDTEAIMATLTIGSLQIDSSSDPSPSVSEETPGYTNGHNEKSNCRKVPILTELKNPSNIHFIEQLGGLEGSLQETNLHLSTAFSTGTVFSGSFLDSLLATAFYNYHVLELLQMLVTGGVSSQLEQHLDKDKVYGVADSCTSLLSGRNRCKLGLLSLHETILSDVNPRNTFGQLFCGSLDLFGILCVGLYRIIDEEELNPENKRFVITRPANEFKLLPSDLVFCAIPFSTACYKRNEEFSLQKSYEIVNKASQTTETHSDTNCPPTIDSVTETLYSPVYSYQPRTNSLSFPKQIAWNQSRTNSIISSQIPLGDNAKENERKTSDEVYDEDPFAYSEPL
T2 sequence (Q8N7C0 24-313 partner): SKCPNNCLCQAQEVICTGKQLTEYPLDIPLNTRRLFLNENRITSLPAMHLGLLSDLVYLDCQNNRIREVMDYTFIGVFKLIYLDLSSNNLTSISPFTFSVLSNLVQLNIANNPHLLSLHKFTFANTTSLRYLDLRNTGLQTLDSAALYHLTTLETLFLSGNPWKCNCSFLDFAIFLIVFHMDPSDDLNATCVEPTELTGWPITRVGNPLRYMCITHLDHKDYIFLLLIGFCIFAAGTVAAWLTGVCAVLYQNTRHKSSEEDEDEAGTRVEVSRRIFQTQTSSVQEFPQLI
It counts as cell-based. The following applies: for hSLO3 current in the presence of compound, % of control: 10 μM, +60 mV, n=5 cells, mean±SD in text; for inhibition at 10 µM: HEK293, read-out: Inhibition at 10 μM [%] hSlo3.

The test system of series [8] is IMR‐90 fibroblasts. Kind of series: AlamarBlue cytotoxicity assay in IMR-90 fibroblasts. It counts as cell-based, human. The following applies: at concentrations fully inhibiting CatSper; AlamarBlue, 2 h. An outline of the steps: as §1
Series [9] concerns the target T1, CatSper. Kind of series: Whole cell patch clamp electrophysiology of ICatSper in human sperm. It counts as cell-based. The settings on record: for Inhibition (block) of the inward ICatSper: 10 μM compound, human sperm, CsDVF. An outline of the steps: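 Swim-up sperm, seal at cytoplasmic droplet in HS buffer (pH 7.4), 12–18 MΩ pipettes with CsDVF internal. Break-in by 1 ms 450 mV pulses. Control current in CsDVF bath, then 10 μM compound for ~8–10 s. Ramp −80 to +80 mV from 0 mV every 3 s. Current density at ±80 mV, room temperature. Washout with CsDVF.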

Series [10] has as its system human sperm. As to the kind of experiment: CASA: PGE1-induced hyperactivated motility. Type of series: cell-based. The settings on record: 100 nM compound, 100 nM PGE1, HAM measured after 4 h.
In series [11] the test system is human sperm. Kind of series: CASA: progesterone-induced hyperactivated motility. The settings on record: 10 μM compound, 100 nM progesterone, HAM measured after 4 h. Type of series: cell-based.
For series [12], the system named is human sperm. Kind of series: Computer-aided sperm analysis. It counts as cell-based. The settings on record: 10 μM, 4 h incubation with human sperm. An outline of the steps:
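Motile sperm selected by swim-up into bicarbonate-free HAM's-F10 (37 °C, 5% CO2, 1 h), ≥10×10^6 cells/mL. Incubated 4 h with increasing test compound concentrations. CASA at 37 °C gives total and progressive motility from VAP, VSL, VCL, LIN and STR, as % of population. ≥10 fields/≥200 cells. Mean±SEM of ≥3 experiments; one-way ANOVA with Dunnett's test.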

[13] abbreviates: read-out: Inhibition (block) of the inward ICatSper.
Where [14] appears, read: read-out: Inhibition at 10 μM [%] CatSper.

Chain of hCav1.2 (Q13936 whole entry): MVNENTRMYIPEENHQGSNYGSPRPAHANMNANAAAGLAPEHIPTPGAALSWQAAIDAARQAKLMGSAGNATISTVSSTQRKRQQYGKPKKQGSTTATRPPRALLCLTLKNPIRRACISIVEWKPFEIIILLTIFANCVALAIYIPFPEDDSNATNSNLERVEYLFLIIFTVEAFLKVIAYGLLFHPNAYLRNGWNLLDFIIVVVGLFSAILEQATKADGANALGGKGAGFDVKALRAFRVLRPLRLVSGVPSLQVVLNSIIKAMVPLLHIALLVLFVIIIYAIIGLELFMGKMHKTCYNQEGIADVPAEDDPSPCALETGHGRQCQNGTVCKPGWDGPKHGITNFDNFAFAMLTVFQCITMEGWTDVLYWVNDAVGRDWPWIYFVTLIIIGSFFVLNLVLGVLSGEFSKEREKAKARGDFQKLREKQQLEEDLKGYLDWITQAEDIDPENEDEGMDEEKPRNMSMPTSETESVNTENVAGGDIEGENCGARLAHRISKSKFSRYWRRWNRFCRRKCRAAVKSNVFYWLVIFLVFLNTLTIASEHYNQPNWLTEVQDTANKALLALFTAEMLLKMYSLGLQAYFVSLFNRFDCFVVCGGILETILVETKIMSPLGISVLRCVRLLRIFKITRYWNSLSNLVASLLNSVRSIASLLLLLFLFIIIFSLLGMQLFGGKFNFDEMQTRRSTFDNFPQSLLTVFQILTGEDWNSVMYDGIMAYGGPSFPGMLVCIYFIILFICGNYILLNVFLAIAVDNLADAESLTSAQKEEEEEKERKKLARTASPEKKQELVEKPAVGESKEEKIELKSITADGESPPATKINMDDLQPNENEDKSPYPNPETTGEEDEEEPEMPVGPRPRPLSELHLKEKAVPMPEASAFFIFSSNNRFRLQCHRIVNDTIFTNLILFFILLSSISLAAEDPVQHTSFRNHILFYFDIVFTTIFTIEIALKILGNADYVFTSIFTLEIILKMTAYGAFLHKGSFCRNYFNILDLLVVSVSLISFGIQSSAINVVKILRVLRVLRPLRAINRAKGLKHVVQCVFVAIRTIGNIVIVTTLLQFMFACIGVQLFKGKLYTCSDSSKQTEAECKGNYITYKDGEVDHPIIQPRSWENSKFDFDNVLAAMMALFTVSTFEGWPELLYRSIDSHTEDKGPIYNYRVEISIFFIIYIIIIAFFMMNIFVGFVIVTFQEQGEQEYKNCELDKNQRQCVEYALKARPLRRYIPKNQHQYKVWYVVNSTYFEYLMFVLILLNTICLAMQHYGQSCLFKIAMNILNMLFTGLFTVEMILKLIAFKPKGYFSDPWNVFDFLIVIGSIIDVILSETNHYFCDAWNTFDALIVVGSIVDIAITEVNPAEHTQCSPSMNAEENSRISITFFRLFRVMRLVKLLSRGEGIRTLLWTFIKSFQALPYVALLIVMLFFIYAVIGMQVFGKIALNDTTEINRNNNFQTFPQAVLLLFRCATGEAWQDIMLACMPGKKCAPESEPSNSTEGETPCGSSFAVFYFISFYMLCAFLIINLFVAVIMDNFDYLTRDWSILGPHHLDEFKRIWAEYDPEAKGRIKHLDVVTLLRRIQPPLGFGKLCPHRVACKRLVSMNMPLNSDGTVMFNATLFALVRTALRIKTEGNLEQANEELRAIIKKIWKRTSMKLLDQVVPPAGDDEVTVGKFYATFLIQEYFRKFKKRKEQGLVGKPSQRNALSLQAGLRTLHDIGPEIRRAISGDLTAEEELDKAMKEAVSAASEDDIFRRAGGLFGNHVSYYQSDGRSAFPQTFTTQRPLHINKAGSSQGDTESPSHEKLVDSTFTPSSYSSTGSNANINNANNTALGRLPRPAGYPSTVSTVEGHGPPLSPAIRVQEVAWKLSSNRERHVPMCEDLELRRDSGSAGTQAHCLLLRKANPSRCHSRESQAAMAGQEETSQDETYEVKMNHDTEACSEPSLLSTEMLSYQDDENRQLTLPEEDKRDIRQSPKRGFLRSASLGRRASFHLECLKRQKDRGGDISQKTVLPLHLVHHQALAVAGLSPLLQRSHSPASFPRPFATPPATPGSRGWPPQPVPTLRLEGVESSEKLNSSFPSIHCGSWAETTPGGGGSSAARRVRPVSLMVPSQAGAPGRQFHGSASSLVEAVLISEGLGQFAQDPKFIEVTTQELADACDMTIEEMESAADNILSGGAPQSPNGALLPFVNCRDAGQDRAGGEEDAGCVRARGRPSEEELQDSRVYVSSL
Chain of hNav1.5 (Q14524 whole entry): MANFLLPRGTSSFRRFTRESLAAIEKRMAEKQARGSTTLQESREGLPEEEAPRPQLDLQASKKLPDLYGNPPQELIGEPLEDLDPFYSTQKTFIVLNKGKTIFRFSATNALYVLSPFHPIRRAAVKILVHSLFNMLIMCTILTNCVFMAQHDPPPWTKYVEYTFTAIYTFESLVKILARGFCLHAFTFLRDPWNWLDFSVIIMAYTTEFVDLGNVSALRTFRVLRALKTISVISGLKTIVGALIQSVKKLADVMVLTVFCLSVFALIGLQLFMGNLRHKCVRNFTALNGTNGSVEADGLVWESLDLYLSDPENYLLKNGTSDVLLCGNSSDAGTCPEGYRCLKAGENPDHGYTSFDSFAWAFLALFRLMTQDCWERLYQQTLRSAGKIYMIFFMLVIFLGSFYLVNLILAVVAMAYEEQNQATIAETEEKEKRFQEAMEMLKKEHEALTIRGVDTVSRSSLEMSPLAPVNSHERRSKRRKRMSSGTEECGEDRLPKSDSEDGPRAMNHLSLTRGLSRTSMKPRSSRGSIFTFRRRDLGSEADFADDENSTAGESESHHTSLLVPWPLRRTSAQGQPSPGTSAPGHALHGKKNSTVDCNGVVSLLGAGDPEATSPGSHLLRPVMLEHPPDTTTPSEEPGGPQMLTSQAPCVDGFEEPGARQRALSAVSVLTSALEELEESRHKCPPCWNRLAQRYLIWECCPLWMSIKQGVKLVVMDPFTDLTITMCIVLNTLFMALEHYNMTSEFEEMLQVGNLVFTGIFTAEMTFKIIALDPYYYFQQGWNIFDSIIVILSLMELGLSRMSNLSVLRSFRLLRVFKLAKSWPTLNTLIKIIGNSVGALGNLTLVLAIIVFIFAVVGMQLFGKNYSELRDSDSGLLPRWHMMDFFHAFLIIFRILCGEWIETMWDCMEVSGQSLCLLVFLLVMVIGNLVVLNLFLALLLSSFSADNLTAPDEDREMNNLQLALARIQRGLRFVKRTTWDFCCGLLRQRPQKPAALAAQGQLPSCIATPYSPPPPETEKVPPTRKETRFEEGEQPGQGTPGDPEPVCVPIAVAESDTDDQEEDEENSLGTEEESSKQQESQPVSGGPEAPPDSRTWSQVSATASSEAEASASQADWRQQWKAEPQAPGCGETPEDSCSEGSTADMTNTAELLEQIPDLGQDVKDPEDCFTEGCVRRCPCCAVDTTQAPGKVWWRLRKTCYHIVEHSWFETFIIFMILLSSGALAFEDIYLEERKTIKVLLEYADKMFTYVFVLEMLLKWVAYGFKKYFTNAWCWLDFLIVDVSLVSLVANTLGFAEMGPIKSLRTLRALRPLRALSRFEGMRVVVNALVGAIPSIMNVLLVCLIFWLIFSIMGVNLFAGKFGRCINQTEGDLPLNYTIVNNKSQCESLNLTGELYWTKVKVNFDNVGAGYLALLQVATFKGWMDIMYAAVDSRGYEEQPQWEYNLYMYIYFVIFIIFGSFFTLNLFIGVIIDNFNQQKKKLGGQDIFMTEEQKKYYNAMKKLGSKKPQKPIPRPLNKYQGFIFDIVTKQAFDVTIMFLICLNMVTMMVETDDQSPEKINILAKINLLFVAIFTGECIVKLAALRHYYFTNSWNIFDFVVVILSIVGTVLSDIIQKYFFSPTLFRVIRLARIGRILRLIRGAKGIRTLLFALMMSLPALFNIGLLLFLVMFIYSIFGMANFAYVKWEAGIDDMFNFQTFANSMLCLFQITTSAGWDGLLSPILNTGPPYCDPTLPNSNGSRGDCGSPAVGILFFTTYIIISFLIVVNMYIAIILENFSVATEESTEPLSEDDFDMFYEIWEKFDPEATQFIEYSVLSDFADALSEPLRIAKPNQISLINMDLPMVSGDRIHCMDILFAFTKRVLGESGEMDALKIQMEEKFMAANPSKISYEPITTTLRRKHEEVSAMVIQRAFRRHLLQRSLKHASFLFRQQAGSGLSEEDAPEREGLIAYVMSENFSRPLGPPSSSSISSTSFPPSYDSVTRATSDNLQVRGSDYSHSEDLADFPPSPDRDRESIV

Turning to `NC(N)=NC(=O)c1nc(Cl)c(N2CCCCCC2)nc1N` [1 a, 3‐Amino‐5‐(azepan‐1‐yl)‐6‐chloro‐N‐(diaminomethylene)pyrazine‐2‐carboxamide], in series [1], the IC50 at 7 h was > 100 µM. In addition, the IC50 at 3 h in [2] was > 100 µM. Besides, the inhibition at 10 µM in series [3] is 92%; in series [4] it was 68%; in [6] it was 4%; in series [7], -2%. In [5], the IC50 amounted to 5.4 ± 0.6 µM. Also, the “hSLO3 current in the presence of compound, % of control” value (“hSLO3 current … % of control” below) in series [7] is on record as 101.5±6.4 % of control.
For `OC1(c2ccc(Cl)cc2)CCN(Cc2c[nH]c3ccccc23)CC1` [2 a, 4‐(4‐Chlorophenyl)‐1‐(1H‐indol‐3‐ylmethyl)‐4‐piperidinol], in [1], the IC50 at 7 h was > 100 µM. In addition, in [8], the “Effect on IMR‐90 viability” value is “reduce viability slightly”. Moreover, the IC50 at 3 h in [2] is > 100 µM. For the same compound, the inhibition at 10 µM in [9] (setting [13]) is 65%; in series [9] (setting [14]) it was 73%; in series [3], 100%; in series [4], 77%; in series [6], 39%. In [10], the “Inhibition of PGE1-induced HAM” value is “greatly reduced HAM”. Further, the IC50 in [5] came to 7.5 ± 1.3 µM.
As to `CCN(CC)CCNC(=O)C1CCN(c2ccc3nnc(-c4cccc(C)c4)n3n2)CC1` [7 a, N ‐(2‐(Diethylamino)ethyl)‐1‐(3‐(m–tolyl)‐[1,2,4]triazolo[4,3‐b]pyridazin‐6‐yl)piperidine‐4‐carboxamide], in [1], the IC50 at 7 h is > 100 µM. Also, the IC50 at 3 h in [2] is > 100 µM. The “Reduction of progesterone-induced HAM” value in series [11] is “statistically significant”. For the same compound, in [9] (setting [13]), the inhibition at 10 µM was determined as 89%. The IC50 in series [5] was determined as 20 ± 1 µM. Besides, in series [12], the “Progressive motility (CASA)” value was “substantially reduced” and the “Total motility (CASA)” value is recorded as “substantially reduced”. Besides, the inhibition at 10 µM in series [6] was -9%. In addition, in [7] (10 µM), the “hSLO3 current … % of control” value is 37.5±5.6 % of control and 38 % of control.
Regarding `N=C(N)NC(=O)c1nc(Cl)c(N)nc1N` [1 d, amiloride, reference compound], in series [5], the IC50 is > 100 µM.
Still for that read-out and setting: in the case of `c1ccc(CN2CCC(c3c[nH]c4ccccc34)CC2)cc1` [2 l, 3‐(1‐benzylpiperidin‐4‐yl)‐1H‐indole] it was > 100 µM.
On to `Cc1cc(C)c2nc(C)cc(NCCc3ccccc3)c2c1` [3 a, 2,6,8‐Trimethyl‐N‐(2‐phenylethyl)‐4‐quinolinamine], for which the IC50 at 7 h in series [1] was determined as 96 ± 5 µM. Also, the IC50 at 3 h in [2] was > 100 µM. For the same compound, in series [9], the “Inhibition (block) of the inward ICatSper” value was “near complete inhibition”. Besides, the inhibition at 10 µM in series [9] (setting [14]) amounted to 96%; in series [3], 100%; in series [4], 94%; in series [6], 10%; in [7], 42%. In [5], the IC50 is 3.6 ± 0.6 µM. Moreover, in series [7], the “hSLO3 current … % of control” value is 58.5±12.5 % of control.
The compound `N=c1n(CCN2CCCCC2)c2ccccc2n1CC(O)c1cccc(Br)c1` (centres unmarked) [5 f, 1‐(3‐Bromophenyl)‐2‐(2‐imino‐3‐(2‐(piperidin‐1‐yl)ethyl)‐2,3‐dihydro‐1H‐benzo[d]imidazol‐1‐yl)ethan‐1‐ol] registered an IC50 at 7 h in [1] of 83 ± 14 µM. In addition, the IC50 at 3 h in [2] is > 100 µM. In series [9] (setting [13]), the inhibition at 10 µM was found to be 47%. In addition, in [9] (washed out with CsDVF after 10 μM compound), the “Reversibility of ICatSper block on washout” value is on record as “apparent irreversible loss of channel function”. In addition, in series [5], the IC50 turned out to be 3.4 ± 0.4 µM. In series [12], the “Progressive motility (CASA)” value is recorded as “substantially reduced” and the “Total motility (CASA)” value is “substantially reduced”. In series [7], the “hSLO3 current … % of control” value was 83.2±7.8 % of control.
As for `O=c1c2ccccc2c(Cc2ccc(Cl)cc2)nn1C1CCCNCC1` (centres unmarked) [6 b, 2‐(Azepan‐4‐yl)‐4‐(4‐chlorobenzyl)phthalazin‐1(2H)‐one], the IC50 at 7 h in [1] was 68 ± 5 µM. The “Effect on IMR‐90 viability” value in [8] was “reduce viability slightly”. The compound further registered an IC50 at 3 h in series [2] of 84 ± 10 µM. Further, the “Reduction of progesterone-induced HAM” value in series [11] is on record as “statistically significant”. Moreover, in [9], the “Inhibition (block) of the inward ICatSper” value was “near complete inhibition”. For the same compound, the inhibition at 10 µM in series [9] (setting [14]) was found to be 100%. The IC50 in series [5] is 8.3 ± 1.1 µM. The “hSLO3 current … % of control” value in [7] is 66.3±8.5 % of control.
Turning to `O=C(Nc1cccc(C(F)(F)F)c1)N1CCN(c2cccc(C(F)(F)F)c2)CC1` [4 a, N ,4‐Bis(3‐(trifluoromethyl)phenyl)piperazine‐1‐carboxamide], the IC50 at 7 h in series [1] is > 100 µM. In addition, in [2], the IC50 at 3 h was > 100 µM. The “Reduction of progesterone-induced HAM” value in series [11] was “statistically significant”. Besides, the inhibition at 10 µM in series [9] (setting [13]) was 84%; in [9] (setting [14]) it was 83%; in series [4], 95%; in [6], 65%; in series [7] it was 75%. Moreover, the IC50 in [5] came out at 4.9 ± 0.6 µM. The “Progressive motility (CASA)” value in [12] is listed as “substantially reduced”. Further, in series [12], the “Total motility (CASA)” value was “substantially reduced”. In addition, the “hSLO3 current … % of control” value in [7] (10 µM) is 24.6±9.1 % of control and 25 % of control.
Consider `CN1CCCC(n2nc(Cc3ccc(Cl)cc3)c3ccccc3c2=O)CC1` (centres unmarked) [6 a, azelastine, reference compound], for which, in series [5], the IC50 amounted to 5.4 ± 0.4 µM.

The IC50 is the concentration at which inhibition is half-maximal. The term inhibition denotes the change of the read-out against control, counted positive when it falls.
